Data on four compounds can be found in publication PMC5730044 (International journal of medical microbiology : IJMM, 2014).

Experiment [1] addresses recombinant NanA of DSM20566 (Streptococcus pneumoniae, UniProt P62575). The format is biochemical, S. pneumoniae. The following applies: read-out: substrate affinity (Km) of rNanA; substrate 4-MUNANA.
Experiment [2] has as its system S. pneumoniae CF6937. Description: Minimal bactericidal concentration. The note with it: viability reduced by ≥99.9%. The format is cell-based.
For experiment [3], the system named is pneumococcal NA of strain DSM20566. Description: Lectin-based hemagglutination. Type of experiment: cell-based, S. pneumoniae. The note with it: minimal NA inhibitory concentration.
The subject of experiment [4] is S. pneumoniae BC7326. Kind of experiment: Minimal bactericidal concentration. The following applies: viability reduced by ≥99.9%. Type of experiment: cell-based.
The test system of experiment [5] is S. pneumoniae D39. Kind of experiment: Broth microdilution assay. The format is cell-based. The following applies: Streptococcus pneumoniae, D39, 18 h, read-out: 90% minimal inhibitory concentration. For orientation: Broth dilution looks for growth in wells or tubes with falling amounts of substance.
Experiment [6] deals with S. pneumoniae CJ9400. Description: Broth microdilution assay. The format is cell-based. The note with it: Streptococcus pneumoniae, CJ9400, 18 h, read-out: 90% minimal inhibitory concentration.
For experiment [7], the system named is S. pneumoniae D39. Description: Minimal bactericidal concentration. The format is cell-based. The following applies: viability reduced by ≥99.9%.
In experiment [8] the test system is S. pneumoniae BC7326. Description: Broth microdilution assay. The note with it: Streptococcus pneumoniae, BC7326, 18 h, read-out: 90% minimal inhibitory concentration. The format is cell-based.
In experiment [9] the test system is pneumococcal NA of strain CJ9400. Description: Lectin-based hemagglutination. The note with it: minimal NA inhibitory concentration. The format is cell-based, S. pneumoniae.
Experiment [10] concerns S. pneumoniae. Kind of experiment: Bactericidal activity, studied pneumococci. The following applies: for concentration up to which no inhibitory or bactericidal activity was exhibited: maximum tested concentration. The format is cell-based.
Experiment [11] deals with S. pneumoniae D39. Description: Biofilm inhibition assay. The format is cell-based. The note with it: D39, TSB, 24 h.
The test system of experiment [12] is S. pneumoniae CF6937. Description: Biofilm inhibition assay. Type of experiment: cell-based. The following applies: CF6937, TSB, 24 h.
In experiment [13] the target is pneumococcal NA (Streptococcus pneumoniae, UniProt P62575). The format is biochemical, S. pneumoniae. The note with it: read-out: IC50, CL-based assay; range among the strains.
Sequence of pneumococcal NA (P62575 54-1006): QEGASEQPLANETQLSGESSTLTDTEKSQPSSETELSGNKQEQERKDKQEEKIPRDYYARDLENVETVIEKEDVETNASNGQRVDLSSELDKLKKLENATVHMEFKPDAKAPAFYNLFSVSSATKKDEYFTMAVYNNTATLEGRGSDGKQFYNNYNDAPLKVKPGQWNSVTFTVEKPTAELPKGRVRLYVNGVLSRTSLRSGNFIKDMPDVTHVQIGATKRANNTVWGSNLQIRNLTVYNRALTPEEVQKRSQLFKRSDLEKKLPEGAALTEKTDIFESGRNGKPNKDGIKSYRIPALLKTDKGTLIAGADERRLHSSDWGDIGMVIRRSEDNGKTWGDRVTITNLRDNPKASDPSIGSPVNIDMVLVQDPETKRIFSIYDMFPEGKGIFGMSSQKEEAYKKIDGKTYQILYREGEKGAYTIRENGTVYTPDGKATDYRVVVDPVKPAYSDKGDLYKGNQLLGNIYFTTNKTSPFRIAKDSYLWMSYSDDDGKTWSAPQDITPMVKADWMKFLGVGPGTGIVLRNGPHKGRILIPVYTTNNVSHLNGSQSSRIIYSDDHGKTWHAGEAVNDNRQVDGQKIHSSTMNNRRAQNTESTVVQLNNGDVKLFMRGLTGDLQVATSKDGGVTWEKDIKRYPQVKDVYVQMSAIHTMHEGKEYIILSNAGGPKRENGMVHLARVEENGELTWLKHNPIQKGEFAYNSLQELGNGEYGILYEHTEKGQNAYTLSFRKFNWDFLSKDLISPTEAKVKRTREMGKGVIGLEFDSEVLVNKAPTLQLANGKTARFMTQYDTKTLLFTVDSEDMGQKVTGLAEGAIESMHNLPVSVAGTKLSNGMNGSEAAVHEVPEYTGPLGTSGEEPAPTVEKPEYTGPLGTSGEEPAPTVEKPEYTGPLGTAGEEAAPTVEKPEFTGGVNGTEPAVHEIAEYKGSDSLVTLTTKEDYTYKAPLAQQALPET
Experiment [14] concerns S. pneumoniae CJ9400. Description: Biofilm inhibition assay. Type of experiment: cell-based. The note with it: CJ9400, TSB, 24 h.
Experiment [15] has as its system S. pneumoniae CJ9400. Kind of experiment: Minimal bactericidal concentration. The note with it: viability reduced by ≥99.9%. Type of experiment: cell-based.
Experiment [16] relates to S. pneumoniae PN8828. Kind of experiment: Broth microdilution assay. Type of experiment: cell-based. The note with it: Streptococcus pneumoniae, PN8828, 18 h, read-out: 90% minimal inhibitory concentration.
For experiment [17], the system named is S. pneumoniae PN8828. Description: Biofilm inhibition assay. Type of experiment: cell-based. The following applies: PN8828, TSB, 24 h.
The test system of experiment [18] is S. pneumoniae DSM14378. Kind of experiment: Broth microdilution assay. Type of experiment: cell-based. The note with it: Streptococcus pneumoniae, DSM14378, 18 h, read-out: 90% minimal inhibitory concentration.
For experiment [19], the system named is S. pneumoniae CF8919. Kind of experiment: Broth microdilution assay. The note with it: Streptococcus pneumoniae, CF8919, 18 h, read-out: 90% minimal inhibitory concentration. Type of experiment: cell-based.
The test system of experiment [20] is S. pneumoniae BC7326. Kind of experiment: Biofilm inhibition assay. Type of experiment: cell-based. The note with it: BC7326, TSB, 24 h.
Experiment [21] concerns pneumococcal NA of strain D39. Kind of experiment: Lectin-based hemagglutination. The format is cell-based, S. pneumoniae. The note with it: for Inhibitory concentration (HA assay): minimal NA inhibitory concentration, strain D39.
Experiment [22] relates to S. pneumoniae BC57. Description: Broth microdilution assay. Type of experiment: cell-based. The note with it: Streptococcus pneumoniae, BC57, 18 h, read-out: 90% minimal inhibitory concentration.
The subject of experiment [23] is S. pneumoniae BC57. Kind of experiment: Biofilm inhibition assay. The format is cell-based. The following applies: BC57, TSB, 24 h.
Experiment [24] concerns S. pneumoniae CF6937. Kind of experiment: Broth microdilution assay. The format is cell-based. The note with it: Streptococcus pneumoniae, CF6937, 18 h, read-out: 90% minimal inhibitory concentration.
Experiment [25] has as its system pneumococcal adherence to pulmonary epithelial A549 cells. The following applies: DSM20566 and PN8828.
For experiment [26], the system named is S. pneumoniae DSM20566. Description: Broth microdilution assay. The format is cell-based. The note with it: Streptococcus pneumoniae, DSM20566, 18 h, read-out: 90% minimal inhibitory concentration.
In experiment [27] the test system is S. pneumoniae DSM14378. Description: Minimal bactericidal concentration. The format is cell-based. The note with it: viability reduced by ≥99.9%.
Experiment [28] concerns S. pneumoniae CF8919. Kind of experiment: Biofilm inhibition assay. The note with it: CF8919, TSB, 24 h. The format is cell-based.
In experiment [29] the test system is S. pneumoniae DSM14378. Kind of experiment: Biofilm inhibition assay. The format is cell-based. The note with it: DSM14378, TSB, 24 h.
For experiment [30], the system named is S. pneumoniae DSM20566. Description: Biofilm inhibition assay. Type of experiment: cell-based. The note with it: DSM20566, TSB, 24 h.
The subject of experiment [31] is S. pneumoniae DSM20566. Description: Minimal bactericidal concentration. The format is cell-based. The note with it: viability reduced by ≥99.9%.
Experiment [32] deals with S. pneumoniae. Kind of experiment: Broth microdilution assay. Type of experiment: cell-based. The note with it: Streptococcus pneumoniae, read-out: MIC90 values. In outline:
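Pneumococci were pre-grown in BHI with gentle shaking at 37°C for 4–5 h (mid-exponential), adjusted to McFarland 0.5 (1.5 × 10^8 cfu/mL) and diluted 50× in BHI. 50 µL bacteria plus 100 µL of two-fold compound dilutions (top 50 or 200 µM) in BHI were run in duplicate, overnight at 37°C, 5% CO₂. OD620 at 18 h minus 0 h was taken relative to no-compound growth control; MIC90 is 90% turbidity reduction.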

≈ marks a conversion by molar mass, not a printed value. Where a name gives a salt, the structure may show the parent alone.

Sequence of recombinant NanA of DSM20566 (P62575 116-1035 limits assumed): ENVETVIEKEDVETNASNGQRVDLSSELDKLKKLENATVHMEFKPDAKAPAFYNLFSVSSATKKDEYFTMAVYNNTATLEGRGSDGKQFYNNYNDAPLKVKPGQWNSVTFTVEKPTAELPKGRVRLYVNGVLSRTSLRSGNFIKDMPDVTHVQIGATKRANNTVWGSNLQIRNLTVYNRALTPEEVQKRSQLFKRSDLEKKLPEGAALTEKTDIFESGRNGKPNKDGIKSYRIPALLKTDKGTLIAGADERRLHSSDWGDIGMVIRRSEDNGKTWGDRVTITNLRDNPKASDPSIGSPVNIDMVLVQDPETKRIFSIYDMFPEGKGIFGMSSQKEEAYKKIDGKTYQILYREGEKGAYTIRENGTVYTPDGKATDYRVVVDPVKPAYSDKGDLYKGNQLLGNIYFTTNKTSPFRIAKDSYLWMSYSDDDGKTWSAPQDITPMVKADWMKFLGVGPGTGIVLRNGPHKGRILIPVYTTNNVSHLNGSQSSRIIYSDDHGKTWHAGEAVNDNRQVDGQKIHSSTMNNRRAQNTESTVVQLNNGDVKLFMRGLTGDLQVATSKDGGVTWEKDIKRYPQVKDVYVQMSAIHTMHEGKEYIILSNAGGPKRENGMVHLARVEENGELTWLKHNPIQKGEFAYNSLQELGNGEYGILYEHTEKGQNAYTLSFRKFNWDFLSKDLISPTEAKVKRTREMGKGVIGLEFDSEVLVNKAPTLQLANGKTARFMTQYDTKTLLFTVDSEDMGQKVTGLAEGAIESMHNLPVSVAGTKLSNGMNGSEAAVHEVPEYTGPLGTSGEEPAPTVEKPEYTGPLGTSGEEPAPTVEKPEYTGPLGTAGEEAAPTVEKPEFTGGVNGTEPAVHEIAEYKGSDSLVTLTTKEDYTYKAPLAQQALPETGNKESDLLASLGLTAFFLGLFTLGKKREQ

In the case of `CC(=O)N[C@H]1[C@H]([C@H](O)[C@H](O)CO)O[C@@](Oc2ccc3c(C)cc(=O)oc3c2)(C(=O)O)C[C@@H]1O` [4-MUNANA, 2′-(4-methylumbelliferyl)-α-D-N-acetylneuraminic acid sodium salt hydrate], the Km in [1] turned out to be 23.6 µM.
For the compound `O=C(CCc1ccccc1)C[C@@H]1C[C@@H](c2ccccc2)c2c(cc(/C=C/c3ccccc3)oc2=O)O1` [katsumadain A], the Bactericidal concentration in [2], in experiment [4], in [7], in [15], in experiment [27] and in [31] was above 50 µM each time. Moreover, the entries for the “Inhibitory concentration (HA assay)” value in [3], in [9] and in experiment [21] were 3.2 ± 0.0 µM, 0.7 ± 0.4 µM and 1.0 ± 0.0 µM, respectively. The MIC in experiment [5], in experiment [6], in experiment [8], in experiment [16], in experiment [18] and in experiment [19] was above 50 µM in each case. Besides, the MIC in experiment [22], in experiment [24] and in experiment [26] was above 50 µM in each case. Besides, the “concentration up to which no inhibitory or bactericidal activity was exhibited” value in experiment [10] is above 50 µM. Further, the “90% minimal biofilm inhibitory concentration” value in experiment [11], in [12], in [14], in experiment [17], in experiment [20] and in experiment [23] was above 50 µM throughout. For the same compound, the “90% minimal biofilm inhibitory concentration” value in experiment [28], in experiment [29] and in [30] was above 50 µM in each case. Further, the IC50 in [13] was in the range of 310 to 1610 nM. In experiment [25], the “effect on adhesion of pneumococci to A549 cells (in words)” value is listed as “did not reduce pneumococcal adherence”.
Take `CO[C@H]1/C=C/O[C@@]2(C)Oc3c(C)c(O)c4c(O)c(c(/C=N/N5CCN(C)CC5)c(O)c4c3C2=O)NC(=O)/C(C)=C\C=C\[C@H](C)[C@H](O)[C@@H](C)[C@@H](O)[C@@H](C)[C@H](OC(C)=O)[C@@H]1C` [rifampicin]: the MIC90 in [32] fell in the range of 0.01 to 0.04 µM (≈ 0.00823 to 0.0329 µg/mL). The Bactericidal concentration in experiment [2] amounted to 0.05 ± 0.03 µM; in experiment [4], 0.08 ± 0.03 µM; in experiment [7] it was 0.22 ± 0.09 µM; in [15], 0.23 ± 0.16 µM; in [27], 0.14 ± 0.06 µM; in experiment [31], 1.97 ± 1.23 µM. Besides, the MIC is 0.021 ± 0.002 µM (≈ 0.0173 µg/mL) in experiment [5]; 0.032 ± 0.03 µM (≈ 0.0263 µg/mL) in [6]; 0.016 ± 0.005 µM (≈ 0.0132 µg/mL) in [8]; 0.005 ± 0.001 µM (≈ 0.00411 µg/mL) in experiment [16]; 0.031 ± 0.023 µM (≈ 0.0255 µg/mL) in experiment [18]; 0.009 ± 0.001 µM (≈ 0.00741 µg/mL) in [19]. In addition, the MIC in [22] is 0.012 ± 0.002 µM (≈ 0.00988 µg/mL); in [24], 0.034 ± 0.028 µM (≈ 0.028 µg/mL); in [26], 0.041 ± 0.011 µM (≈ 0.0337 µg/mL). The “factor of reduction of viability of pneumococci” value in experiment [10] (within 18 h) is on record as above 1000. For the same compound, the “90% minimal biofilm inhibitory concentration” value amounted to 0.013 ± 0.002 µM in experiment [11]; 0.020 ± 0.002 µM in experiment [12]; 0.003 ± 0.001 µM in [14]; 0.011 ± 0.007 µM in experiment [17]; 0.016 ± 0.010 µM in [20]; 0.012 ± 0.001 µM in experiment [23]. The “90% minimal biofilm inhibitory concentration” value came to 0.006 ± 0.004 µM in experiment [28], 0.014 ± 0.008 µM in experiment [29] and 0.049 ± 0.030 µM in [30].
As for `CC(=O)N[C@H]1[C@H]([C@H](O)[C@H](O)CO)OC(C(=O)O)=C[C@@H]1O` [DANA, 2,3-dehydro-2-deoxy-N-acetylneuraminic acid], the Bactericidal concentration in experiment [2], in experiment [4], in [7], in experiment [15], in experiment [27] and in experiment [31] was above 50 µM in each case. The “Inhibitory concentration (HA assay)” value is listed as 45.3 ± 30.6 µM in experiment [3], 15.4 ± 10.8 µM in [9] and above 100 µM in experiment [21]. Also, the “concentration up to which no inhibitory or bactericidal activity was exhibited” value in experiment [10] was above 50 µM. The “90% minimal biofilm inhibitory concentration” value in experiment [11], in experiment [12], in experiment [14], in experiment [17], in [20] and in [23] was above 50 µM each time. Further, the “90% minimal biofilm inhibitory concentration” value in [28], in experiment [29] and in experiment [30] was above 50 µM throughout. The “activity in HA assay (in words)” value in experiment [21] (reference strain D39) was “no activity”. Besides, in experiment [25], the “effect on adhesion of pneumococci to A549 cells (in words)” value is reported as “did not reduce pneumococcal adherence”.

The Km is the concentration of substrate that gives half-maximal velocity. One may read the IC50 as the concentration at which inhibition is half-maximal. As a reminder, the MIC90 is an inhibitory concentration at the 90% level, which refers to growth in some studies and to a panel of isolates in others.
